Screening data from PubChem.
KCC2 mod: KCC2 cotransporter modulators, thallium flux, primary screen, cell-based, HEK293 KCC2, FluoZin-2 fluorescence, MLSMR; Solute carrier family 12 member 5 (Homo sapiens), Q9H2X9; KCC2 cells, thallium flux FluoZin-2 fluorescence; B-score of Tl+ flux slope (higher = more flux/activation; lower = inhibition) at 10 µM; 2.2% of 190,000 active;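 active means thallium flux slope and its plate-corrected score both differing from the plate sample mean at a set confidence after two filtering rounds, in either direction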;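 further: slope of fluorescence scaled to starting intensity during 10 to 20 s after thallium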
14-3-3 Bad inh: inhibitors of 14-3-3 zeta/Bad binding, primary screen, biochemical, TR-FRET, bovine 14-3-3 zeta; inhibition, % at 21.7 µM; 0.71% of 220,000 active; TR-FRET 14-3-3zeta/Dy647-pBad peptide displacement, 1 h; AID 781, 2007; 14-3-3 protein zeta/delta (Bos taurus), P63103;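 active means inhibition above about 70%, limit read from the data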;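 further: 0% = full 14-3-3 plus peptide FRET controls and 100% = background without 14-3-3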
NCF1 inh: p47phox/p22phox peptide binding inhibitors, primary screen, biochemical, uHTS, NADPH oxidase regulatory subunit; inhibition, % at 24.7 µM; 0.53% of 220,000 active; Neutrophil cytosol factor 1 (Homo sapiens), P14598; fluorescence polarization, 2 h;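 active means inhibition above about 30%, limit read from the data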;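 further: 0% = p47phox with labelled peptide and 100% = labelled peptide alone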
RBBP9 inhibitor: human RBBP9 inhibitors, primary screen, biochemical, fluorescence polarization, FP-Rh probe, HTS; Serine hydrolase RBBP9 (Homo sapiens), O75884; recombinant RBBP9; inhibition, % at 7.94 µM; 0.2% of 220,000 active;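 active means inhibition above the campaign mean of all tested compounds plus 3 SD, cut at about 14% in these data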;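 further: plate controls were DMSO wells with RBBP9 for no effect and wells lacking RBBP9 protein for full effect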
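Test system – recombinant human RBBP9 · Input – RBBP9 2.5 µM in dispensing solution, pre-mixing · Medium – Tris buffer pH 8.0, NaCl, Pluronic · Schedule – preincubation 30 min plus labeling 45 min at 25 °C · Measured by – fluorescence polarization · Measure – % inhibition · Controls – DMSO and no-protein wells · Replicates – one well per compound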
ROMK primary: ROMK potassium channel modulators, primary screen, cell-based, thallium flux, MLSMR library; ATP-sensitive inward rectifier potassium channel 1 (Homo sapiens), P48048; Tet-inducible ROMK, thallium flux fluorescence; actives lie on both sides; B-score at 10 µM; 2% of 130,000 active; AID 1918, 2009;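 active means signal ratio slope over the read window, or its plate-corrected B-score, at least 3 SD from the plate mean, either direction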;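 further: B-score of the F/F0 ratio slope over 7 to 12 s after thallium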
WT yeast gro inh: growth inhibition of WT strain, primary screen, mitochondrial fusion inhibitor project, WT and mutant strains, chemical genetic; mitochondrial fusion phenotypic screen; inhibition, % at 10 µM; 2.1% of 190,000 active; in the data active means inhibition above about 58%; tested in S. cerevisiae
KCC2 secondary: KCC2 modulators in sodium-free buffer, confirmation, cell-based, HEK293 KCC2, thallium flux, secondary assay; shares compounds with KCC2 mod; FluoZin2 fluorescence; hits give high values; normalised thallium flux (F/F0 slope) at 10 µM; 15% of 3,700 active; AID 1713, 2009;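 active means thallium flux slope above the same plate's solvent-only control mean plus 3 SD; inconclusive means the two replicate wells disagree; inactive means no significant difference from solvent-only control wells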
KCC2 bumet counter: thallium flux persisting under bumetanide in KCC2 cells, confirmation, counter-screen for KCC2 modulator project, cell-based, HEK293 KCC2, FluoZin2, secondary assay 3. shares compounds with KCC2 mod. 49% of 3,700 active. normalized thallium flux at 10 µM. HEK293-KCC2 + bumetanide/ouabain; hits give high values;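 active means thallium entry rate above the same plate's blocked-transporter control wells by more than 3 SD; inconclusive means the two repeat wells disagree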;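 further: raw slope of fluorescence over initial fluorescence between 10 and 20 s after thallium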
KCC2 sec2: KCC2 modulators without ouabain present, confirmation, cell-based, HEK293 KCC2, thallium flux, FluoZin2, secondary assay 2 | shares compounds with KCC2 mod | thallium flux FluoZin2 fluorescence; actives lie on both sides; F/F0 rise rate, 10–20 s post-thallium | normalized thallium flux at 10 µM | 23% of 3,700 active;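 active means thallium flux slope more than 3 SD above or below the plate's solvent-only control mean, mostly below; inconclusive means the two repeat wells disagreed; inactive means no significant shift from solvent-only controls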;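 further: raw slope with 0.1% DMSO as baseline and bumetanide as block control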
HEK293 Tl flux: thallium flux modulation in parental HEK cells, confirmation, counter-screen for KCC2 modulator project, cell-based, counterscreen 1. 46% of 3,700 active. HEK293 parental cells, thallium flux FluoZin2, ouabain; baseline-ratio fluorescence slope, 10–20 s after thallium. thallium flux rate (normalised fluorescence) at 10 µM. shares compounds with KCC2 mod. AID 1716, 2009;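 active means thallium flux rate significantly above the same plate's solvent-only control wells, beyond their mean plus 3 SD; inconclusive means the two replicate wells gave conflicting results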
KCC2 ouabain: KCC2 inhibitors and activators, ouabain retest, confirmation, HEK-KCC2 cells; AID 1717, 2009; HEK293-KCC2, thallium flux FluoZin2 fluorescence; bidirectional: low = inhibitor, high = activator; raw Tl+ flux slope (below DMSO = inhibition, above = activation) at 10 µM; shares compounds with KCC2 mod; 48% of 3,700 active;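 active means thallium flux slope beyond 3 SD from same-plate DMSO control mean in most replicates, usually higher, sometimes lower; inconclusive means repeat tests gave conflicting results; inactive means no significant difference from controls in most replicates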;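 further: slope of initial-normalized fluorescence between seconds 10 and 20 after thallium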
HEK counter2: native HEK Tl+ uptake effects, second counter-screen – HEK cells, counterscreen 2, counter-screen for KCC2 modulator project, confirmation; shares compounds with KCC2 mod; HEK293 parental, thallium flux FluoZin-2 fluorescence slope; thallium flux slope at 10 µM; 33% of 3,700 active;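 active means thallium flux slope above the same plate's solvent-control mean plus 3 SD in both duplicate wells; inconclusive means duplicate wells that disagreed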;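 further: run without ouabain in cells lacking the KCC2 cotransporter; slope of fluorescence scaled to its starting value between 10 and 20 s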
The depositor's hits bear a star; ? = inconclusive; nt = not tested or not shown. Compounds with a hit are over-represented: about 5.8% of the library has one in this group of screens.

SMILES	KCC2 mod	14-3-3 Bad inh	NCF1 inh	RBBP9 inhibitor	ROMK primary	WT yeast gro inh	KCC2 secondary	KCC2 bumet counter	KCC2 sec2	HEK293 Tl flux	KCC2 ouabain	HEK counter2
Cc1nc(CNC(=O)c2cc(COc3ccc(F)cc3Cl)on2)cs1	-4.6*	-2.7	-5.1	-1.6	-0.573	7.3	0.00651	0.00638	0.0329	0.00426	0.0146*	0.0112
Cn1c(=O)[nH]c2ccc([N+](=O)[O-])nc21	-0.455	5.7	6.8	-7.3	nt	-9.3	nt	nt	nt	nt	nt	nt
N=C1/C(=C\c2ccc(OCc3ccccc3)cc2)C(=O)N=C2SC(N3CCCC3)=NN12	0.737	-7.0	-0.9	1.0	nt	11.7	nt	nt	nt	nt	nt	nt
C#CCN(Cc1ccco1)C(=O)c1cc(COc2ccc(F)cc2Cl)on1	-1.62	0.3	-0.8	-5.2	nt	53.9	nt	nt	nt	nt	nt	nt
CCCOc1ccc(NC2=CC(=O)CC(C)(C)C2)cc1	nt	-7.0	-3.0	-4.1	0.681	-0.5	0.00621	0.00514	0.0299	0.00772	0.0184	0.0113
COc1ccc(-c2c(C#N)sc(C(N)=O)c2-c2ccc(OC)cc2)cc1	-2.57	6.1	5.9	6.9	nt	nt	nt	nt	nt	nt	nt	nt
S=c1nc(C2CC2)n(-c2ccccc2)[nH]1	3.98*	-7.5	-1.2	-3.5	nt	nt	0.0145*	0.0124*	0.0306	0.01*	?	?
CCOc1ccccc1C1C(C#N)=C(N)Oc2n[nH]c(CC)c21 (stereo unspecified)	-4.87*	1.6	7.2	-0.1	nt	-3.0	0.0086	0.00699	0.0299	0.00639	0.02	0.00928
Cc1cccc(C(=O)N/N=C/c2cc(Br)c(Br)o2)c1	0.061	-9.1	-2.3	-4.8	0.403	38.1	0.009	0.0165*	0.0325	0.00912*	?	0.0094
COC(=O)N/N=C/c1cccs1	1.09	-1.7	-8.1	2.1	-0.127	-18.0	nt	nt	nt	nt	nt	nt
C=C1c2ccccc2NC(=S)N1Cc1ccc2c(c1)OCO2	9.89*	-1.2	-10.0	-6.3	-0.154	13.2	0.00693	0.0197*	0.0316	0.0212*	0.0342*	0.0171*
COc1ccc(NC(=O)CC2C(=O)N(C)C(=S)N2Cc2ccc3c(c2)OCO3)cc1 (stereo unspecified)	7.34*	-3.7	-15.8	-6.0	-0.123	-30.4	0.00813	0.006	0.0334	0.00407	0.0186	0.0116
CCNC(=S)Nc1cc(Cl)ccc1Oc1ccccc1	0.273	-9.5	-4.8	4.6	0.412	1.6	nt	nt	nt	nt	nt	nt
CCCc1cc(=O)[nH]c(SCC(=O)Nc2ccc(Br)cc2Br)n1	-0.374	-14.3	-6.8	-4.0	-0.16	-14.6	nt	nt	nt	nt	nt	nt
Cn1c(O)c(C2=c3ccccc3=NC2=O)[nH]c1=S	27.4*	4.8	-6.4	-1.4	nt	5.4	0.0154*	0.0614*	0.032	0.0306*	0.0427*	0.0139*
CCc1ccc(NC(=O)COC(=O)CCc2nc3cc(S(=O)(=O)N(CC)CC)ccc3n2C)cc1	-0.189	-0.1	-34.7	-6.7	nt	14.0	nt	nt	nt	nt	nt	nt
S=c1[nH]nc(C2CCCCC2)n1/N=C/C=C/c1ccccc1	7.74*	-2.1	-9.5	-7.2	0.989	-12.0	0.00677	0.0369*	0.0459*	0.0337*	0.0318*	0.0309*
CCN=c1scc(-c2ccco2)n1/N=C/c1ccc(O)cc1	nt	25.8	-12.5	-3.5	1.16	2.7	nt	nt	nt	nt	nt	nt
O=C(NC(=S)Nc1nc(-c2cccc([N+](=O)[O-])c2)cs1)c1ccccc1Cl	4.8*	28.4	-4.0	-6.3	-0.726	2.3	0.00726	0.00793*	0.0305	0.0123*	0.0238*	0.0139*
Cc1ccc(SCCNC(=S)Nc2cc(C)ccc2C)cc1	nt	-23.1	-1.9	-13.7	-0.457	75.1*	0.00692	0.00497	0.0291	?	?	0.00898
COc1cc(/C=N/NC(=S)Nc2cccnc2)cc(OC)c1OC	0.0548	-15.7	2.1	-1.4	0.0412	-3.7	nt	nt	nt	nt	nt	nt
COC(=O)/C(C#N)=C(/Nc1ccc(F)c(Cl)c1)C(F)(F)F	0.0284	-9.6	2.1	-0.9	nt	nt	nt	nt	nt	nt	nt	nt
O=C(OCCCc1ccncc1)c1ccc(S(=O)(=O)N2CCOCC2)cc1	nt	0.8	-5.1	6.2	-1.86	-5.2	0.00954	0.0183*	0.0335	0.0109*	0.0222	0.0114*
COc1ccc(OC)c2sc(NNC(=O)C3COc4ccccc4O3)nc12 (stereo unspecified)	nt	-20.3	1.3	2.9	0.631	-5.3	nt	nt	nt	nt	nt	nt
C/C(=N\NC(=S)NCCc1ccccc1)c1ccc(C#N)cc1	0.51	-14.6	-15.3	-9.9	-0.0166	12.0	nt	nt	nt	nt	nt	nt
COC(=O)CCCC1=CC2=C(c3ccccc3)C(=O)C(C)(OC(=O)C3CCCC3)C(=O)C2=CN1Cc1ccc(OC)cc1 (stereo unspecified)	-2.6*	0.2	1.1	nt	nt	nt	0.0147	0.00423	0.0295	0.00654	0.0156	0.00874
